ChEMBL document CHEMBL1137088, “Distamycin analogues with enhanced lipophilicity: synthesis and antimicrobial activity” (2004)
In brackets after ≈: the same amount, converted by molar mass. Activity calls are given as the source filed them. The rule behind the calls is not given here.

Legend:
Aspergillus niger [1] = test: Antifungal activity against Aspergillus niger IMI17454 strain; na = not active; assay type: functional
Aspergillus nidulans [2] = test: Antifungal activity against Aspergillus nidulans CABI 0160037 strain; na = not active; assay type: functional
Candida albicans = test: Antifungal activity against Candida albicans NCPF 3179 strain.; assay type: functional; conditions: Candida albicans; read-out: MIC
Escherichia coli [3] = test: Antibacterial activity against Escherichia coli NCTC 9001 strain.; assay type: functional, organism-based
[4] = Antibacterial activity against Enterobacter cloacae NCTC 10005 strain; assay type: functional
Klebsiella aerogenes [5] = test: Antibacterial activity against Klebsiella aerogenes WRL CN 345 strain.; assay type: functional, WRL CN 375; conditions: Klebsiella aerogenes, WRL CN 375; read-out: MIC
Staphylococcus aureus [6] = test: Antibacterial activity against methicillin-resistant Staphylococcus aureus (MRSA) PHLS M1 strain.; assay type: functional
Outline: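 Read-out is the minimum inhibitory concentration, reported in µM. Amoxycillin is tested alongside as the reference antibiotic.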

[7] = tested on: Mycolicibacterium fortuitum; test: Antibacterial activity against Mycobacterium fortuitum NCTC 10394 strain.; assay type: functional
Proteus vulgaris = test: Antibacterial activity against Proteus vulgaris NCTC 4175 strain.; assay type: functional
Staphylococcus aureus [8] = test: Antibacterial activity against Staphylococcus aureus NCTC 6571 strain.; assay type: functional
Enterococcus faecalis [9] = test: Antibacterial activity against Streptococcus faecalis NCTC 775 strain.; assay type: functional
[10] = Antifungal activity against Candida albicans NCPF 3179 strain; na = not active; assay type: functional
Enterobacter cloacae = test: Antibacterial activity against Enterobacter cloacae NCTC 10005 strain.; assay type: functional, organism-based
Klebsiella aerogenes [11] = test: Antibacterial activity against Klebsiella aerogenes WRL CN 345 strain; na = not active; assay type: functional, organism-based
Staphylococcus aureus [12] = test: Antibacterial activity against MRSA PHLS M1 strain; na = not active; assay type: functional, organism-based
[13] = tested on: Mycolicibacterium fortuitum; test: Antibacterial activity against Mycobacterium fortuitum NCTC 10394 strain; na = not active; assay type: functional, organism-based
[14] = Antibacterial activity against Proteus vulgaris NCTC 4175 strain; na = not active; assay type: functional
Enterococcus faecalis [15] = test: Antibacterial activity against Streptococcus faecalis NCTC 775 strain; na = not active; assay type: functional, organism-based
Staphylococcus aureus [16] = test: Antibacterial activity against Staphylococcus aureus NCTC 6571 strain; na = not active; assay type: functional, organism-based
Aspergillus niger [17] = test: Antifungal activity against Aspergillus niger IMI17454 strain.; assay type: functional; conditions: Aspergillus niger; read-out: MIC
Aspergillus nidulans [18] = test: Antifungal activity against Aspergillus nidulans CABI 0160037 strain; assay type: functional
Escherichia coli [19] = test: Antibacterial activity against Escherichia coli NCTC 9001 strain; assay type: functional
Staphylococcus aureus [20] = test: Antibacterial activity against MRSA PHLS M1 strain; assay type: functional

SMILES | MIC (Aspergillus niger [1]) | MIC (Aspergillus nidulans [2]) | MIC (Candida albicans) [µM] | MIC (Escherichia coli [3]) | MIC (Klebsiella aerogenes [5]) [µM] | MIC (Proteus vulgaris) [µM] | MIC (Staphylococcus aureus [8]) | MIC [10] | MIC (Enterobacter cloacae) | MIC (Klebsiella aerogenes [11]) | MIC (Staphylococcus aureus [12]) | MIC [13] | MIC (Enterococcus faecalis [15]) | MIC (Aspergillus niger [17]) [µM] | MIC (Aspergillus nidulans [18]) [µM] | MIC [4] [µM] | MIC [7] [µM] | MIC (Enterococcus faecalis [9]) [µM] | MIC (Escherichia coli [19]) | further results
CC(C)CCn1cc(NC(=O)c2cc(NC=O)cn2C)cc1C(=O)Nc1cc(C(=O)NCCCN(C)C)n(C)c1 | 150 µM (≈ 82.9 µg/mL) | inactive | 150 (≈ 82.9 µg/mL) | inactive | 37.5 (≈ 20.7 µg/mL) | 150 (≈ 82.9 µg/mL) | 150 µM (≈ 82.9 µg/mL) |  |  |  |  |  |  |  |  | 150 (≈ 82.9 µg/mL) | 37.5 (≈ 20.7 µg/mL) | 57.5 (≈ 31.8 µg/mL) |  | MIC (Staphylococcus aureus [6]): 150 µM (≈ 82.9 µg/mL)
CCn1cc(NC(=O)c2nc(NC(=O)c3nc(NC=O)cn3CC)cn2CC)nc1C(=O)NCCCN(C)C | inactive | inactive |  | inactive |  |  | 19 µM (≈ 10.3 µg/mL) | inactive | inactive | inactive | inactive | inactive | inactive |  |  |  |  |  |  | MIC [14]: inactive
Cc1sc(NC=O)cc1C(=O)Nc1cc(C(=O)Nc2cc(C(=O)NCCCN(C)C)n(C)c2)n(C)c1 | inactive | inactive | 159 (≈ 81.7 µg/mL) | inactive |  | 79.6 (≈ 40.9 µg/mL) |  |  | inactive | inactive | inactive | inactive | inactive |  |  |  |  |  |  | MIC (Staphylococcus aureus [16]): inactive
CC(=O)Nc1cc(C(=O)Nc2cc(C(=O)Nc3cc(C(=O)NCCCN(C)C)n(C)c3)n(C)c2)c(C)s1 |  | inactive |  | inactive | 156 (≈ 82.3 µg/mL) | 156 (≈ 82.3 µg/mL) | 156 µM (not active) (≈ 82.3 µg/mL) | inactive | inactive |  | inactive | inactive | inactive | 156 (≈ 82.3 µg/mL) |  |  |  |  |  | 
CC(=O)Nc1nc(C(=O)Nc2cc(C(=O)Nc3nc(C(=O)NCCCN(C)C)c(C(C)C)s3)n(C)c2)c(C(C)C)s1 |  |  | 34.9 (≈ 21 µg/mL) |  | 69.8 (≈ 42.1 µg/mL) | 69.8 (≈ 42.1 µg/mL) | 4.3 µM (≈ 2.59 µg/mL) |  |  |  |  |  |  | 4.3 (≈ 2.59 µg/mL) |  | 69.8 (≈ 42.1 µg/mL) | 17.5 (≈ 10.5 µg/mL) | 4.3 (≈ 2.59 µg/mL) | 70 µM (≈ 42.2 µg/mL) | MIC (Staphylococcus aureus [6]): 4.3 µM (≈ 2.59 µg/mL)
COc1ccc(CC(=O)Nc2cc(C(=O)Nc3cc(C(=O)Nc4cc(C(=O)NCCCN(C)C)n(C)c4)n(CCC(C)C)c3)n(C)c2)cc1 |  |  | 15.9 (≈ 10.7 µg/mL) | inactive | 15.9 (≈ 10.7 µg/mL) |  | 15.9 µM (≈ 10.7 µg/mL) |  | inactive |  |  |  |  | 15.9 (≈ 10.7 µg/mL) | 15.9 (≈ 10.7 µg/mL) |  | 15.9 (≈ 10.7 µg/mL) | 15.9 (≈ 10.7 µg/mL) |  | MIC (Staphylococcus aureus [20]): 63.6 µM (≈ 42.8 µg/mL); MIC [14]: inactive
CC(C)n1cc(NC(=O)c2cc(NC=O)cn2C)cc1C(=O)Nc1cc(C(=O)NCCCN2CCCC2)n(C)c1 |  |  |  |  | 37.6 (≈ 20.7 µg/mL) | 150 (≈ 82.6 µg/mL) | 150 µM (≈ 82.6 µg/mL) | inactive |  |  |  |  |  | 150 (≈ 82.6 µg/mL) | 150 (≈ 82.6 µg/mL) | 75.2 (≈ 41.4 µg/mL) | 150 (≈ 82.6 µg/mL) | 75.2 (≈ 41.4 µg/mL) | inactive | MIC (Staphylococcus aureus [6]): 75.2 µM (≈ 41.4 µg/mL)

Continued, in another order:

MIC (Aspergillus niger [1]) | MIC (Aspergillus nidulans [2]) | MIC (Candida albicans) [µM] | MIC (Escherichia coli [3]) | MIC (Klebsiella aerogenes [5]) [µM] | MIC (Proteus vulgaris) [µM] | MIC (Staphylococcus aureus [8]) | MIC [10] | MIC (Enterobacter cloacae) | MIC (Klebsiella aerogenes [11]) | MIC (Staphylococcus aureus [12]) | MIC [13] | MIC (Enterococcus faecalis [15]) | MIC (Aspergillus niger [17]) [µM] | MIC (Aspergillus nidulans [18]) [µM] | SMILES | MIC [4] [µM] | MIC [7] [µM] | MIC (Enterococcus faecalis [9]) [µM] | MIC (Escherichia coli [19]) | further results
 |  | 157 (≈ 82 µg/mL) |  | 157 (≈ 82 µg/mL) | 157 (≈ 82 µg/mL) | 1200 µM (≈ 627 µg/mL) |  |  |  | inactive |  | inactive | 157 (≈ 82 µg/mL) | 157 (≈ 82 µg/mL) | Cn1cc(NC(=O)c2cc(NC(=O)c3cc(NC=O)cn3C)cn2C)cc1C(=O)NCCCN1CCCC1 | 157 (≈ 82 µg/mL) | 78.5 (≈ 41 µg/mL) |  | 157 µM (≈ 82 µg/mL) | 
inactive | inactive |  | inactive |  |  |  | inactive | inactive | inactive | inactive | inactive | inactive |  |  | CC(C)n1cc(NC(=O)c2cc(NC=O)cn2C)cc1C(=O)Nc1cc(C(=O)NCCCN2CCOCC2)n(C)c1 |  |  |  |  | MIC [14]: inactive; MIC (Staphylococcus aureus [16]): inactive
 |  |  |  | 140 (≈ 85.1 µg/mL) | 140 (≈ 85.1 µg/mL) | 140 µM (≈ 85.1 µg/mL) | inactive |  |  | inactive |  |  | 140 (≈ 85.1 µg/mL) | 69.3 (≈ 42.1 µg/mL) | CC(C)CCn1cc(NC(=O)c2cc(NC=O)cn2C)cc1C(=O)Nc1cc(C(=O)NCCCN2CCN(C)CC2)n(C)c1 | 140 (≈ 85.1 µg/mL) | 69.3 (≈ 42.1 µg/mL) | 69.3 (≈ 42.1 µg/mL) | 140 µM (≈ 85.1 µg/mL) | 
inactive | inactive |  | inactive |  | 164 (≈ 81.4 µg/mL) | 10 µM (≈ 4.97 µg/mL) | inactive | inactive | inactive | inactive | inactive |  |  |  | CN(C)CCCNC(=O)c1cc(NC(=O)c2cc(NC(=O)c3cc(NC=O)cn3C)cn2C)cn1C |  |  | 0.31 (≈ 0.154 µg/mL) |  | 
